Source: ChEMBL document CHEMBL1649438, “Activities of ceftobiprole and other cephalosporins against extracellular and intracellular (THP-1 macrophages and keratinocytes) forms of methicillin-susceptible and methicillin-resistant Staphylococcus aureus” (Antimicrob Agents Chemother, 2009)
Values after ≈ are worked out from the molar mass of the structure shown.

Experiments:
Staphylococcus aureus [1] = assay: Antimicrobial activity against Panton-valentine leucocidin-positive community-acquired methicillin-resistant Staphylococcus aureus isolate MEH2225605 infected in human THP-1 cells assessed as bacterial count per mg of cell protein at low extracellular compound concentration after 24 hrs; type: functional
In short: (§1)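 THP-1 human macrophages infected with S. aureus (postphagocytosis inoculum 1.5 × 10^6 to 3.0 × 10^6 CFU/mg cell protein), then incubated 24 h with increasing extracellular antibiotic concentrations. Change in log10 CFU/mg cell protein from the postphagocytosis inoculum, n = 3. Hill function fitted on log-transformed data. Low-concentration value (E0) and high-concentration value (Emax) are extrapolated. Where a pH is given, concentrations are expressed as multiples of the broth MIC at that pH.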

Staphylococcus aureus [2] = assay: Antimicrobial activity against Panton-valentine leucocidin-positive community-acquired methicillin-resistant Staphylococcus aureus isolate MEH2225605 infected in human THP-1 cells assessed as change in bacterial count after 24 hrs; type: functional, organism-based; conditions: isolate MEH2225605, THP-1, 24 h; in short: as §1
Staphylococcus aureus [3] = assay: Antimicrobial activity against Panton-valentine leucocidin-positive community-acquired methicillin-resistant Staphylococcus aureus N4042228 infected in human THP-1 cells assessed as change in bacterial count after 24 hrs at pH 5.5; type: functional, organism-based; conditions: N4042228, THP-1, 24 h; in short: as §1
Staphylococcus aureus [4] = assay: Antimicrobial activity against Panton-valentine leucocidin-positive community-acquired methicillin-resistant Staphylococcus aureus STA 44 infected in human THP-1 cells assessed as bacterial count per mg of cell protein at high extracellular compound concentration after 24 hrs at pH 5.5; type: functional; in short: as §1
Staphylococcus aureus [5] = assay: Bacteriostatic activity against Panton-valentine leucocidin-positive community-acquired methicillin-resistant Staphylococcus aureus STA 44 infected in human THP-1 cells assessed as change in bacterial count after 24 hrs at pH 5.5; type: functional
In short: (§2)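 THP-1 macrophages infected as described previously, with a postphagocytosis inoculum of 1.5 × 10⁶ to 3.0 × 10⁶ CFU/mg cell protein. Cells were exposed 24 h to increasing extracellular antibiotic concentrations. Response is the change in log10 CFU/mg protein from the inoculum (n = 3), fitted to a Hill function. E0 and Emax were extrapolated to infinitely low and high concentrations. EC50 and static concentration (graphical interpolation) are expressed as multiples of the broth MIC at pH 5.5 or 7.4.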

Staphylococcus aureus [6] = assay: Bacteriostatic activity against hospital-acquired vancomycin-intermediate Staphylococcus aureus NRS18 infected in human THP-1 cells assessed as change in bacterial count after 24 hrs at pH 5.5; type: functional
In short: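 Human THP-1 macrophage-like cells were infected with S. aureus; the post-phagocytosis inoculum was 1.5 × 10^6 to 3.0 × 10^6 CFU/mg cell protein. Cells were exposed 24 h to increasing extracellular drug levels. Change in log10 CFU/mg protein from the inoculum was fitted to a Hill function (n = 3). Static concentration was read by graphical interpolation, as a multiple of the pH 5.5 broth MIC.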

Staphylococcus aureus [7] = assay: Antimicrobial activity against hospital-acquired vancomycin-resistant Staphylococcus aureus VRS1 infected in human THP-1 cells assessed as change in bacterial count after 24 hrs at pH 5.5; type: functional, cell-based; conditions: VRS1, THP-1, 24 h; in short: as §2
Staphylococcus aureus [8] = assay: Antimicrobial activity against Panton-valentine leucocidin-positive community-acquired methicillin-resistant Staphylococcus aureus NRS192 infected in human THP-1 cells assessed as change in bacterial count after 24 hrs at pH 5.5; type: functional, organism-based; conditions: NRS192, THP-1, 24 h; in short: as §1
Staphylococcus aureus [9] = assay: Bacteriostatic activity against methicillin-susceptible Staphylococcus aureus […] infected in human THP-1 cells assessed as change in bacterial count after 24 hrs at pH 5.5; type: functional
In short: (§3)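 Human THP-1 macrophage-like cells were infected with S. aureus to a postphagocytosis inoculum of 1.5 × 10^6 to 3.0 × 10^6 CFU/mg cell protein. Cells were then exposed 24 h to increasing extracellular antibiotic concentrations. Response was the log10 CFU change per mg protein from the postphagocytosis inoculum, n = 3. A Hill function was fitted on log-transformed axes. E0 and Emax were extrapolated to infinitely low and high concentrations. Cs was read by graphical interpolation. Concentrations were expressed as multiples of the broth MIC at pH 5.5 or pH 7.4.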

Staphylococcus aureus [10] = assay: Bacteriostatic activity against methicillin-susceptible Staphylococcus aureus NRS52 infected in human THP-1 cells assessed as change in bacterial count after 24 hrs at pH 5.5; type: functional; in short: as §3
Staphylococcus aureus [11] = assay: Antimicrobial activity against methicillin-susceptible Staphylococcus aureus NRS52 infected in human THP-1 cells assessed as change in bacterial count after 24 hrs at pH 7.4; type: functional, organism-based; conditions: NRS52, THP-1, 24 h; in short: as §2
Staphylococcus aureus [12] = assay: Antimicrobial activity against hospital-acquired methicillin-resistant Staphylococcus aureus […] infected in human THP-1 cells assessed as change in bacterial count after 24 hrs at pH 7.4; type: functional, organism-based; conditions: THP-1, 24 h; in short: as §2
Staphylococcus aureus [13] = assay: Antimicrobial activity against hospital-acquired vancomycin-intermediate Staphylococcus aureus NRS126 infected in human THP-1 cells assessed as bacterial count per mg of cell protein at low extracellular compound concentration after 24 hrs at pH 7.4; type: functional; in short: as §2
Staphylococcus aureus [14] = assay: Antimicrobial activity against Panton-valentine leucocidin-positive community-acquired methicillin-resistant Staphylococcus aureus N4042228 infected in human THP-1 cells assessed as change in bacterial count after 24 hrs at pH 7.4; type: functional, organism-based; conditions: N4042228, THP-1, 24 h; in short: as §1
Staphylococcus aureus [15] = assay: Antimicrobial activity against methicillin-susceptible Staphylococcus aureus ATCC 25923 infected in human keratinocytes assessed as bacterial count per mg of cell protein at high extracellular compound concentration after 24 hrs; type: functional
In short: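 Primary human skin keratinocytes were grown in defined keratinocyte serum-free medium and infected with S. aureus to 1.5 × 10^6 to 3.0 × 10^6 CFU/mg cell protein. Cells were exposed 24 h to increasing extracellular concentrations. Response was the log10 CFU change from the postphagocytosis inoculum, fitted by a Hill equation with slope 1. Cs is the concentration giving CFU equal to the original inoculum, found by graphical interpolation.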

Staphylococcus aureus [16] = assay: Antimicrobial activity against methicillin-resistant Staphylococcus aureus ATCC 33591 infected in human keratinocytes assessed as change in bacterial count after 24 hrs; type: functional, organism-based; conditions: ATCC 33591, 24 h
In short: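 Primary human skin keratinocytes were grown in defined keratinocyte serum-free medium, infected with a postphagocytosis inoculum of 1.5 × 10⁶ to 3.0 × 10⁶ CFU/mg cell protein, then exposed 24 h to increasing extracellular antibiotic concentrations. Change in log10 CFU/mg protein from the inoculum was fitted to a Hill equation with slope 1. E0 and Emax were extrapolated to infinitely low and high concentrations, in total drug mg/liter.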

Staphylococcus aureus [17] = assay: Antimicrobial activity against methicillin-susceptible Staphylococcus aureus […] infected in human THP-1 cells assessed as bacterial count per mg of cell protein at high extracellular compound concentration after 24 hrs; type: functional; in short: as §3
Staphylococcus aureus [18] = assay: Antimicrobial activity against methicillin-susceptible Staphylococcus aureus ATCC 11632 infected in human THP-1 cells assessed as change in bacterial count after 24 hrs; type: functional, organism-based; conditions: ATCC 11632, THP-1, 24 h; in short: as §2
Staphylococcus aureus [19] = assay: Antimicrobial activity against hospital-acquired methicillin-resistant Staphylococcus aureus ATCC 33592 infected in human THP-1 cells assessed as bacterial count per mg of cell protein at low extracellular compound concentration after 24 hrs; type: functional; in short: as §2
Staphylococcus aureus [20] = assay: Antimicrobial activity against hospital-acquired methicillin-resistant Staphylococcus aureus […] infected in human THP-1 cells assessed as bacterial count per mg of cell protein at high extracellular compound concentration after 24 hrs; type: functional; in short: as §2

## Nc1nc(/C(=N/O)C(=O)N[C@@H]2C(=O)N3C(C(=O)O)=C(/C=C4\CCN([C@@H]5CCNC5)C4=O)CS[C@H]23)ns1 [CEFTOBIPROLE]
Staphylococcus aureus [1]
  log10cfu: 2.47
Staphylococcus aureus [2]
  EC50: 0.82 µg/mL (≈ 1.53 µM)
Staphylococcus aureus [3]
  EC50: 0.54 × MIC
Staphylococcus aureus [4]
  log10cfu: -1.02
Staphylococcus aureus [5]
  Activity: 1.45 × MIC
Staphylococcus aureus [6]
  Activity: 1.97 × MIC
Staphylococcus aureus [7]
  EC50: 0.77 × MIC
Staphylococcus aureus [8]
  EC50: 0.54 × MIC
Staphylococcus aureus [9]
  Activity: 1.19 × MIC
Staphylococcus aureus [10]
  Activity: 1.19 × MIC
Staphylococcus aureus [11]
  EC50: 0.2 ×MIC
Staphylococcus aureus [12]
  EC50: 0.28 ×MIC
Staphylococcus aureus [13]
  log10cfu: 2.6
Staphylococcus aureus [14]
  EC50: 0.33 ×MIC
Staphylococcus aureus [15]
  log10cfu: -0.94
Staphylococcus aureus [16]
  EC50: 1.08 µg/mL (≈ 2.02 µM)
Staphylococcus aureus [17]
  log10cfu: -1.15
Staphylococcus aureus [18]
  EC50: 0.205 µg/mL (≈ 0.383 µM)
Staphylococcus aureus [19]
  log10cfu: 2.58
Staphylococcus aureus [20]
  log10cfu: -0.9
